B1: NELF-E aptamer (parent)
chain: CCCAACGACUGCCGAGCGAGAUUACGCUUGAGCGCCCCACUGAGGAUGCCCACGGGCGAUUGGGGCACGG

Variants of: B1
Test: HiTS-RAP
Conditions: with NELF-E (Drosophila)
Procedure, shortened: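 Aptamer DNA templates bearing a T7 promoter and a ter site were sequenced on an Illumina GAIIx flowcell. T7 RNA polymerase then transcribed them in situ, and GST-Tus halted transcription over 30 minutes at 37°C. After a 30-minute room-temperature equilibration with NELF-E-mOrange at 0.064 to 1000 nM in HEPES binding buffer, clusters were imaged, using only the first binding curve. Intensities normalised to sequencing intensity were averaged per sequence and fitted with weighted Hill fits to give Kd, retaining only fits whose variance stayed under 1,000,000.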
With G7U A59G the Kd was 67.6 nM. U10C U23G gave a Kd of 5.12 nM. Variant A4U G30A has a Kd of 3.77 nM. In the case of C2A, the Kd is reported as 5.18 nM. For C2G, the Kd was 5.3 nM. Work on G32U yielded a Kd of 5.38 nM. In the case of A4G C51U, the Kd is reported as 7.58 nM. With C6G C12G the Kd was 5.68 nM. Variant U23G G42A has a Kd of 60.7 nM. C13G C33G was tested, and the Kd was 6.05 nM. Work on A8C U29G yielded a Kd of 8.24 nM. Work on C25U U29G yielded a Kd of 6.54 nM. Work on A4U U61A yielded a Kd of 22.7 nM. A4U U61C showed a Kd of 74.2 nM. U22G C38U gave a Kd of 8.32 nM. Variant C9G A15G has a Kd of 6.64 nM. With U22G C40G the Kd was 6.42 nM. U22G C40U gave a Kd of 82.8 nM. C12U U41G gave a Kd of 6.2 nM. C9G A31U showed a Kd of 7.5 nM. In the case of C9G C53U, the Kd is reported as 4.66 nM. U29G A31G gave a Kd of 6.61 nM. U10G C51G gave a Kd of 4.43 nM. Variant G7U G62A has a Kd of 25.2 nM. Work on C13U G14U yielded a Kd of 5.39 nM. Work on U29G G55A yielded a Kd of 7.74 nM. Variant A24G G63A has a Kd of 14.3 nM. G16U G64A was tested, and the Kd was 7.51 nM. C13G C36G showed a Kd of 6.08 nM. Work on A5U C13U yielded a Kd of 7.12 nM. With C57U A67G the Kd was 4.59 nM. In the case of C13U G55A, the Kd is reported as 5.87 nM. G14A C33U was tested, and the Kd was 6.15 nM. G7U A15U was tested, and the Kd was 6 nM. Work on G7U A15G yielded a Kd of 5.56 nM. G14C U29G showed a Kd of 5.67 nM. For G14U A43G, the Kd was 116 nM. In the case of G14U A43U, the Kd is reported as 84.4 nM. Variant A8U G64C has a Kd of 7.62 nM. C38U gave a Kd of 7.54 nM. Work on A4G C35A yielded a Kd of 9.55 nM. For A15U A24G, the Kd was 6.86 nM. Work on U29G G45U yielded a Kd of 5.6 nM. G20A U22G showed a Kd of 5.27 nM. With A8U G18U the Kd was 5.91 nM. With U10G A59G the Kd was 57.3 nM. Variant A24G G56U has a Kd of 8.45 nM. A5G G55U gave a Kd of 7.72 nM. Variant A19G C35U has a Kd of 7.42 nM. With U47A A67G the Kd was 12 nM. A4G U47A gave a Kd of 12.3 nM. U10G C33A was tested, and the Kd was 5.76 nM. Variant U22G A52G has a Kd of 4.99 nM. U29G A39U showed a Kd of 26.4 nM. Variant C12G C17G has a Kd of 5.66 nM. G20U A24G showed a Kd of 6.87 nM. With U22G C50A the Kd was 19.3 nM. In the case of A15U A19G, the Kd is reported as 9.2 nM. In the case of C12G C37U, the Kd is reported as 16.6 nM. In the case of U22G G55U, the Kd is reported as 7.97 nM. C13G G55U gave a Kd of 7.38 nM. With C17G C25G the Kd was 4.76 nM. Variant G11U G30A has a Kd of 5.79 nM. Variant A4G G64A has a Kd of 8.61 nM. For A4G G64C, the Kd was 7.19 nM. In the case of A24G A46U, the Kd is reported as 58.5 nM. A5G U23C was tested, and the Kd was 5.22 nM. Variant A5G U23A has a Kd of 5.47 nM. With C13U G26A the Kd was 4.43 nM. Variant A24G G42A has a Kd of 56 nM. A8U G11A was tested, and the Kd was 6.46 nM. Work on A8G U28C yielded a Kd of 7.19 nM. With C6G G11A the Kd was 6.31 nM. In the case of U23G A39G, the Kd is reported as 8.65 nM. In the case of C9G C17G, the Kd is reported as 5.43 nM. C12G U41G showed a Kd of 5.67 nM. With U10G C12A the Kd was 5.88 nM. With U29G C35G the Kd was 4.89 nM. For A5G U29G, the Kd was 6.19 nM. Variant A5G U29C has a Kd of 6.65 nM. For A5G G20U, the Kd was 6.78 nM. For U10G G58U, the Kd was 8.62 nM. Work on A19G U23G yielded a Kd of 6.11 nM.

From the RNAGym collection of RNA variant scans (doi:10.1038/nmeth.2970)
